Source: ChEMBL document CHEMBL4043285 (J Med Chem, 2018)

Experiments:
[1] = Inhibition of Aurk mouse L929sA cells transfected with human Fas assessed as reduction in cell growth after 24 hrs in presence of TNF by Hoechst 33342 staining-based microscopic assay
Summary of the method: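 L929sAhFAS cells exposed to compound; total cell number is counted after 24 h. IC50 is fitted from a dose–response curve of cell growth.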

[2] = Inhibition of Aurk mouse L929sA cells transfected with human Fas assessed as increase in nuclear area after 24 hrs in presence of TNF by Hoechst 33342 staining-based microscopic assay
Summary of the method: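 L929sAhFAS cells treated with compound; mean nuclear area is measured and fitted as a sigmoidal dose–response curve.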

Aurk (Aurora kinase) [3] = assay: Inhibition of Aurk in mouse L929sA cells transfected with human Fas assessed as increase in nuclear area at 3 uM after 24 hrs in presence of TNF by Hoechst 33342 staining-based microscopic assay relative to control; assay type: cell-based
Aurk (Aurora kinase) [4] = assay: Inhibition of Aurk in mouse L929sA cells transfected with human Fas assessed as reduction in cell growth at 3 uM after 24 hrs in presence of TNF by Hoechst 33342 staining-based microscopic assay relative to control
[5] = target: T1, Receptor-interacting serine/threonine-protein kinase 1 (Mus musculus) (UniProt Q60855); assay: Inhibition of RIPK1 in mouse L929sA cells transfected with human Fas assessed as inhibition in TNF-induced necroptosis at 3 uM pretreated for 24 hrs followed by TNF and zVAD.fmk addition measured after 3 hrs by Hoechst 33342/propidium iodide staining-based assay relative to control; assay type: cell-based
T1 sequence (whole entry): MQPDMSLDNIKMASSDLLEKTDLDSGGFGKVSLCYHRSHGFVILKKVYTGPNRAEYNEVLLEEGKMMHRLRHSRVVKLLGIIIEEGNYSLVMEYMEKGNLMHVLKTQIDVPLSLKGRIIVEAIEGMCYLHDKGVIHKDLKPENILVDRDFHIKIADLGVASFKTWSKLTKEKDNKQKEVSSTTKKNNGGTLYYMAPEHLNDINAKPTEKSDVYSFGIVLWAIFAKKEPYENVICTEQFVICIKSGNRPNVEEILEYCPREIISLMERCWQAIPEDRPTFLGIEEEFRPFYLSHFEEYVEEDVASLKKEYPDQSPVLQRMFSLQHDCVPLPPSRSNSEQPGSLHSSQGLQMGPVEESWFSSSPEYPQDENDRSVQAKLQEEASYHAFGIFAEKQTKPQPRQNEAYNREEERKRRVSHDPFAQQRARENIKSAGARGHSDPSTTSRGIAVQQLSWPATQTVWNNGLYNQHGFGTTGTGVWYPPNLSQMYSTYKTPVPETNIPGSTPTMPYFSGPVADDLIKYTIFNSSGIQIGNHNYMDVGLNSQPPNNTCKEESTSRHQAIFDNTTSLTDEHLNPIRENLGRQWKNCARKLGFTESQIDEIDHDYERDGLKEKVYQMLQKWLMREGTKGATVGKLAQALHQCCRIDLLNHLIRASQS

[6] = target: T1, Receptor-interacting serine/threonine-protein kinase 1 (Mus musculus); assay: Inhibition of RIPK1 in mouse L929sA cells transfected with human Fas assessed as inhibition in TNF-induced necroptosis at 3 uM pretreated for 0.5 hrs followed by TNF and zVAD.fmk addition measured after 3 hrs by Hoechst 33342/propidium iodide staining-based assay relative to control; assay type: cell-based

IC50 [2] | inhibition at 24 h, 3 µM (Aurk (Aurora kinase) [3]) | Structure (SMILES) | IC50 [1] | inhibition at 24 h, 3 µM (Aurk (Aurora kinase) [4]) | inhibition [5] | inhibition [6]
> 3 µM | < 50% | Cc1cc(Nc2cc(N3CCCCC3)nc(Sc3ccc(NC(=O)C4CCCCC4)cc3)n2)n[nH]1 | 0.813 µM |  |  | 
> 3 µM | < 50% | Cc1cc(Nc2nc(Nc3ccc(NC(=O)C4CC4)cc3)nc(N3CCOCC3)n2)n[nH]1 | > 3 µM | < 50% |  | 
> 3 µM | < 50% | Cc1[nH]nc(Nc2cc(N3CCOCC3)nc(Nc3ccc(NC(=O)C4CCCCC4)cc3)n2)c1C | > 3 µM | < 50% | < 50% | < 50%
< 0.6 µM |  | Cc1cc(Nc2cc(N3CCOCC3)nc(Sc3ccc(NC(=O)C4CCCCC4)cc3)n2)n[nH]1 | 0.214 µM |  |  | 
> 3 µM | < 50% | Cc1[nH]nc(Nc2cc(N3CCOCC3)nc(Nc3ccc(NC(=O)C4CC4)cc3)n2)c1C | > 3 µM | < 50% | < 50% | < 50%
> 3 µM | < 50% | Cc1[nH]nc(Nc2nc(Sc3ccc(NC(=O)C4CC4)cc3)nc(N3CCCCC3)n2)c1C | > 3 µM | < 50% | < 50% | < 50%
> 3 µM | < 50% | Cc1cc(Nc2nc(Sc3ccc(NC(=O)C4CCCCC4)cc3)nc(N3CCCCC3)n2)n[nH]1 | > 3 µM | < 50% | < 50% | < 50%
> 3 µM | < 50% | Cc1[nH]nc(Nc2cc(N3CCCCC3)nc(Nc3ccc(NC(=O)C4CC4)cc3)n2)c1C | > 3 µM | < 50% | < 50% | < 50%
> 3 µM | < 50% | Cc1[nH]nc(Nc2nc(Nc3ccc(NC(=O)C4CCCCC4)cc3)nc(N3CCOCC3)n2)c1C | > 3 µM | < 50% | < 50% | < 50%
0.8 µM |  | Cc1cc(Nc2nc(Sc3ccc(NC(=O)C4CC4)cc3)nc(N3CCN(C)CC3)n2)n[nH]1 | 0.44 µM |  |  | < 50%
> 3 µM | < 50% | Cc1cc(Nc2nc(Nc3ccc(NC(=O)C4CC4)cc3)nc(N3CCCCC3)n2)n[nH]1 | > 3 µM | < 50% | < 50% | < 50%
> 3 µM | < 50% | Cc1[nH]nc(Nc2cc(N3CCCCC3)nc(Sc3ccc(NC(=O)C4CCCCC4)cc3)n2)c1C | > 3 µM | < 50% | < 50% | < 50%
> 3 µM | < 50% | Cc1[nH]nc(Nc2nc(Nc3ccc(NC(=O)C4CCCCC4)cc3)nc(N3CCCCC3)n2)c1C | > 3 µM | < 50% | < 50% | < 50%
> 3 µM | < 50% | CCN1CCN(c2cc(Nc3n[nH]c(C)c3C)nc(Sc3ccc(NC(=O)C4CC4)cc3)n2)CC1 | > 3 µM | < 50% | < 50% | < 50%
> 3 µM | < 50% | Cc1[nH]nc(Nc2nc(Sc3ccc(NC(=O)C4CCCCC4)cc3)nc(N3CCN(C)CC3)n2)c1C | > 3 µM | < 50% | < 50% | < 50%
> 3 µM | < 50% | Cc1cc(Nc2cc(N3CCN(C)CC3)nc(Nc3ccc(NC(=O)C4CCCCC4)cc3)n2)n[nH]1 | > 3 µM | < 50% |  | 
> 3 µM | < 50% | Cc1[nH]nc(Nc2nc(Sc3ccc(NC(=O)C4CC4)cc3)nc(N3CCOCC3)n2)c1C | > 3 µM | < 50% | < 50% | < 50%
> 3 µM | < 50% | Cc1[nH]nc(Nc2cc(N3CCN(C)CC3)nc(Nc3ccc(NC(=O)C4CC4)cc3)n2)c1C | > 3 µM | < 50% | < 50% | < 50%

IC50 [2] | inhibition at 24 h, 3 µM (Aurk (Aurora kinase) [3]) | Structure (SMILES) | IC50 [1] | inhibition at 24 h, 3 µM (Aurk (Aurora kinase) [4]) | inhibition [5] | inhibition [6]
> 3 µM | < 50% | Cc1[nH]nc(Nc2nc(Nc3ccc(NC(=O)C4CC4)cc3)nc(N3CCN(C)CC3)n2)c1C | > 3 µM | < 50% | < 50% | < 50%
> 3 µM | < 50% | Cc1[nH]nc(Nc2nc(Sc3ccc(NC(=O)C4CCCCC4)cc3)nc(N3CCOCC3)n2)c1C | > 3 µM | < 50% | < 50% | < 50%
> 3 µM | < 50% | Cc1cc(Nc2nc(Sc3ccc(NC(=O)C4CC4)cc3)nc(N3CCOCC3)n2)n[nH]1 | > 3 µM | < 50% |  | 
> 3 µM | < 50% | Cc1[nH]nc(Nc2cc(N3CCCCC3)nc(Nc3ccc(NC(=O)C4CCCCC4)cc3)n2)c1C | > 3 µM | < 50% | < 50% | < 50%
> 3 µM | < 50% | Cc1[nH]nc(Nc2nc(Sc3ccc(NC(=O)C4CC4)cc3)nc(N3CCN(C)CC3)n2)c1C | > 3 µM | < 50% | < 50% | < 50%
> 3 µM | < 50% | Cc1[nH]nc(Nc2nc(Sc3ccc(NC(=O)C4CCCCC4)cc3)nc(N3CCCCC3)n2)c1C | > 3 µM | < 50% | < 50% | < 50%
> 3 µM | < 50% | Cc1[nH]nc(Nc2nc(Nc3ccc(NC(=O)C4CC4)cc3)nc(N3CCCCC3)n2)c1C | > 3 µM | < 50% | < 50% | < 50%
> 3 µM | < 50% | Cc1cc(Nc2nc(Nc3ccc(NC(=O)C4CCCCC4)cc3)nc(N3CCN(C)CC3)n2)n[nH]1 | > 3 µM | < 50% | < 50% | < 50%
> 3 µM | < 50% | Cc1[nH]nc(Nc2nc(Nc3ccc(NC(=O)C4CCCCC4)cc3)nc(N3CCN(C)CC3)n2)c1C | > 3 µM | < 50% | < 50% | < 50%
> 3 µM | < 50% | Cc1cc(Nc2cc(N3CCCCC3)nc(Nc3ccc(NC(=O)C4CCCCC4)cc3)n2)n[nH]1 | > 3 µM | < 50% |  | < 50%
> 3 µM | < 50% | Cc1[nH]nc(Nc2cc(N3CCOCC3)nc(Sc3ccc(NC(=O)C4CCCCC4)cc3)n2)c1C | > 3 µM | < 50% | < 50% | < 50%
> 3 µM | < 50% | Cc1cc(Nc2cc(N3CCN(C)CC3)nc(Sc3ccc(NC(=O)C4CCCCC4)cc3)n2)n[nH]1 | < 0.6 µM |  | < 50% | < 50%
1.04 µM |  | Cc1cc(Nc2cc(N3CCOCC3)nc(Sc3ccc(NC(=O)C4CC4)cc3)n2)n[nH]1 | 1 µM |  |  | 
1 µM |  | Cc1cc(Nc2cc(N3CCCCC3)nc(Sc3ccc(NC(=O)C4CC4)cc3)n2)n[nH]1 | 1.32 µM |  |  | 
> 3 µM | < 50% | Cc1cc(Nc2nc(Nc3ccc(NC(=O)C4CCCCC4)cc3)nc(N3CCOCC3)n2)n[nH]1 | 2.3 µM |  | < 50% | < 50%
> 3 µM | < 50% | Cc1cc(Nc2cc(N3CCOCC3)nc(Nc3ccc(NC(=O)C4CCCCC4)cc3)n2)n[nH]1 | 2.25 µM |  |  | 
> 3 µM | < 50% | Cc1cc(Nc2nc(Sc3ccc(NC(=O)C4CCCCC4)cc3)nc(N3CCOCC3)n2)n[nH]1 | 2.17 µM |  |  | < 50%
